Test results published in ChEMBL document CHEMBL1122788, “Quantitative relationships between alpha-adrenergic activity and binding affinity of alpha-adrenoceptor agonists and antagonists” (J Med Chem, 1984).

Legend:
[1] = molecular target: T1, Adrenergic receptor alpha-1 (Rattus norvegicus, UniProt P15823+P23944+P43140); assay: (§1) Inhibition of specific [3H]-prazosin binding (0.2 nM) to rat brain membranes alpha-1 adrenergic receptor; format: cell membranes, Membrane
T1 sequence (P15823 whole entry): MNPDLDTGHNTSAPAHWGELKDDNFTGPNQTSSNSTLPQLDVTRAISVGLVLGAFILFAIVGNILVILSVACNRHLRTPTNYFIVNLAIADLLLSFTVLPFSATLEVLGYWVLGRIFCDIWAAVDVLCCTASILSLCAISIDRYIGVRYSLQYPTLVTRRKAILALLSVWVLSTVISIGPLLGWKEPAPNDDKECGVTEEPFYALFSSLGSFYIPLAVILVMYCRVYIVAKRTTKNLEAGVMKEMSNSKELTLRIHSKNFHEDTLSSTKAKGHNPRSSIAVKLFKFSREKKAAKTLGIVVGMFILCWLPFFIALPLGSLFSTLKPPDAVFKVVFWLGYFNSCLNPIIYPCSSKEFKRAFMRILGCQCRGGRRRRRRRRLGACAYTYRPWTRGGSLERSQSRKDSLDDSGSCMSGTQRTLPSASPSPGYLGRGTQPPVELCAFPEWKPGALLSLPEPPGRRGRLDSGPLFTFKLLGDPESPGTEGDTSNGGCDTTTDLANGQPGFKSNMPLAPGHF
T1 sequence (P23944 whole entry): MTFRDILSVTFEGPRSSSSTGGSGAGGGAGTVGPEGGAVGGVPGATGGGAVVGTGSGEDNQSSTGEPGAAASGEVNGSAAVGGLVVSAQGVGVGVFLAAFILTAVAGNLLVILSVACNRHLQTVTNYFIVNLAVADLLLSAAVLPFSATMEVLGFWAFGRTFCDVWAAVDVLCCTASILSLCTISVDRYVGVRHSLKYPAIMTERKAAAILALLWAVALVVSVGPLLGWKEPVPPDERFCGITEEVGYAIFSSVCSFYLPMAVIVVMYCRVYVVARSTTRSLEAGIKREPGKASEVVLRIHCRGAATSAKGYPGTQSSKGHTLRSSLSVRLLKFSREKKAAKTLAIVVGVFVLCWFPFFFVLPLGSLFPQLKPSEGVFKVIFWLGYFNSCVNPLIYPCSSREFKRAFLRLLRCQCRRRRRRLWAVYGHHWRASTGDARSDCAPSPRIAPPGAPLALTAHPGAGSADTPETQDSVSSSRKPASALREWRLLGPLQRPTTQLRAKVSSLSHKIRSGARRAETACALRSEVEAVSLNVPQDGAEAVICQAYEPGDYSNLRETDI
T1 sequence (P43140 whole entry): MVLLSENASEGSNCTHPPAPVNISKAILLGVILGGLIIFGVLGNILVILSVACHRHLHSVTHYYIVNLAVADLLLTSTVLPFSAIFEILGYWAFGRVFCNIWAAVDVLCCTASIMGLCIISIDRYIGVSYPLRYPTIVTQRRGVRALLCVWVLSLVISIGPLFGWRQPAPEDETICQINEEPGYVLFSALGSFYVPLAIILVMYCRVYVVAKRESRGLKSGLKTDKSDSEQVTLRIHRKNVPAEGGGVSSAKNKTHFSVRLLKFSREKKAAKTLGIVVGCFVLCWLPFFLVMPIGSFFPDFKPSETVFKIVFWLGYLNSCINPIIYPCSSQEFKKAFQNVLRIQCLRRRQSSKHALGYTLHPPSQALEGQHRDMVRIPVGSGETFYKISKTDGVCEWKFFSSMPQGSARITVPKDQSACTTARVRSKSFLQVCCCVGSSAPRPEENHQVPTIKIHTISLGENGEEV
Summary of the method: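 Whole rat brain (minus cerebellum) from male Wistar rats (200–250 g), homogenized in ice-cold 50 mM Tris-HCl pH 7.7 and washed twice at 50000g. Bound ligand was collected by filtration and counted. IC50 was derived by log-probit analysis.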

[2] = molecular target: T1, Adrenergic receptor alpha-1; assay: In vivo antagonist activity against (-)-phenylephrine-induced alpha-1 adrenergic receptor mediated vasoconstriction in pithed normotensive rats.; format: functional, organism-based
[3] = molecular target: T1, Adrenergic receptor alpha-1; assay: as §1; format: cell membranes, Membrane; remark: listed apart in the source
Summary of the method: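 Brain membranes were prepared from male Wistar rats (200–250 g, cerebellum removed) in ice-cold 50 mmol/L Tris-HCl, pH 7.7, with two 50000g spins, and used at 1 mg/mL protein (Lowry). […] Bound label was collected by vacuum filtration and counted. IC50 came from log probit analysis.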

[4] = molecular target: T1, Adrenergic receptor alpha-1; assay: Antagonist activity against phenylephrine-induced alpha1- adrenoceptor mediated vasoconstriction in pithed normotensive rats.; format: functional
[5] = molecular target: Adrenergic receptor alpha-2 (Homo sapiens) (UniProt P08913+P18825+P18089); settings: Oryctolagus cuniculus

Row | SMILES | IC50 [1] [nM] | pA2 [2] | IC50 [3] [nM] | pA2 [4] | pC30 [5]
1 | CN1C[C@H](C(=O)N[C@]2(C)O[C@@]3(O)[C@@H]4CCCN4C(=O)[C@H](Cc4ccccc4)N3C2=O)C[C@@H]2c3cccc4[nH]cc(c34)C[C@H]21 [DIHYDROERGOTAMINE] | 27 | 6.68 |  |  | 
2 | C=CCN1Cc2ccccc2-c2ccccc2C1 [AZAPETINE] |  |  | 205 | 6.09 | 5.89
